# Most compounds without a hit are left out; they make up all but 2.8% or so of the library.
# PAFAH1B3 inh: inhibitors of human PAFAH1B3. Q15102. recombinant PAFAH1B3, FP-rhodamine probe, fluorescence polarization. inhibition, % at 3.39 µM. actives 0.28% (n = 340,000). AID 492972;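 active means inhibition above the screen-wide average of all tested compounds plus 3 SD, cut at about 25% in these data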;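 further: 0% = enzyme with DMSO only and 100% = wells lacking PAFAH1B3 protein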
# Target sequence (Q15102 whole entry, looked up): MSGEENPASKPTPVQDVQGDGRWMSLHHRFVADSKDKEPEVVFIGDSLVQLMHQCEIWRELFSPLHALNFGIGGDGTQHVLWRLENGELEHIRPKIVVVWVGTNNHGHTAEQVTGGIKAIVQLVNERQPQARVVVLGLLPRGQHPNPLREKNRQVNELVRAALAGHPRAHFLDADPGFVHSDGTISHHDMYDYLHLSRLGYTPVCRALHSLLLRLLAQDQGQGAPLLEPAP
# ARFGAP1 inhibitor: inhibitors of rat ARFGAP1; Q62848; Arfgap1-stimulated ARF1 GTP hydrolysis, GDP FP detection; inhibition, % at 16.5 µM; actives 0.26% (n = 360,000);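 active means inhibition above a per-plate limit, mean inhibition of low control wells plus 3 SD, cut at about 25% in these data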;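 further: 0% = DMSO wells with enzyme and 100% = wells lacking Arfgap1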
# Target sequence (Q62848 1-136 limits assumed): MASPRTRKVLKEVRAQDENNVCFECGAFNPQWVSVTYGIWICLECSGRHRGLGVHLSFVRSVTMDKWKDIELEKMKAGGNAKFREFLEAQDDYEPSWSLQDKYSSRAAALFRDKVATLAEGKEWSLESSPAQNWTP
#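 System: truncated rat Arfgap1 GAP domain / Medium: HEPES-based buffer, pH 7.5 / Also added: N-terminally truncated human ARF1-GTP substrate / Incubation: enzyme reaction 120 min at 25 °C after 20 min preincubation / Measured by: FP of antibody-bound GDP Alexa 633 tracer, ex 620/em 688 nm / Replicates: singlicate, each compound tested once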
# PAFAH1B2 FP inh: blocks human PAF acetylhydrolase 1b catalytic subunit 2 | recombinant PAFAH1B2, FP-rhodamine activity probe, fluorescence polarization | inhibition, % at 3.39 µM | actives 1.2% (n = 340,000) | AID 492953;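 active means inhibition above the mean of all tested compounds plus 3 SD, cut at about 24% in these data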;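 further: 0% = enzyme with DMSO and 100% = wells lacking PAFAH1B2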
# Target sequence (P68402 whole entry, looked up): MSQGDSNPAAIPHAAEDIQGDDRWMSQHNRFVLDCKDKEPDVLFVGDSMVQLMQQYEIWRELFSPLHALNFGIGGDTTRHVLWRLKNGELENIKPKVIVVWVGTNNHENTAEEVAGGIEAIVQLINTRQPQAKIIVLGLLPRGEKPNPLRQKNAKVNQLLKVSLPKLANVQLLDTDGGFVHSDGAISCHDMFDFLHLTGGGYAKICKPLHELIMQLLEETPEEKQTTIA
# ASAP1 GAP inh: inhibitors of human ASAP1 ArfGAP activity; ASAP1-stimulated ARF1 GTP hydrolysis, GDP FP detection; inhibition, % at 16.5 µM; actives 0.19% (n = 360,000); AID 624377; in the data active means inhibition above about 25%;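 further: 0% = vehicle with enzyme and substrate and 100% = no enzyme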
# pPAFAH inh: pPAFAH (human) enzyme inhibition. AID 463082. inhibition, % at 3.39 µM. actives 1.5% (n = 330,000). Q13093. recombinant pPAFAH, FP-rhodamine probe fluorescence polarization;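 active means inhibition above the mean inhibition across the screen plus 3 SD, cut at about 25% in these data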;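 further: inhibitors block binding of the rhodamine activity-based probe so polarization drops; 0% = enzyme with DMSO and 100% = wells lacking pPAFAH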
# PAFAH2 FP inh: PAFAH2 (human) inhibition; Q99487; recombinant PAFAH2, FP-rhodamine activity probe, fluorescence polarization; inhibition, % at 3.39 µM; actives 0.99% (n = 340,000);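 active means inhibition above the mean over all tested compounds plus 3 SD, cut at about 30% in these data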;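 further: inhibitors block probe labeling of enzyme so polarization drops; 0% = enzyme with DMSO and 100% = wells lacking PAFAH2 protein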
# PAFAH2 confirm: confirmation of human PAFAH2 inhibitors; inhibition, % at 3.39 µM; actives 65% (n = 2,300); recombinant PAFAH2, FP-rhodamine activity probe, fluorescence polarization; shares compounds with PAFAH2 FP inh;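 active means mean inhibition over three repeats above a set limit taken from the earlier primary screen, cut at about 30% in these data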;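 further: inhibitor blocks binding of rhodamine activity probe so polarization falls; 0% = enzyme with DMSO and 100% = wells lacking PAFAH2 protein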
# PAFAH1B3 conf FP: confirmation of human PAFAH1B3 inhibitors. shares compounds with PAFAH1B3 inh. actives 30% (n = 390). inhibition, % at 3.39 µM. recombinant PAFAH1B3, FP-Rh activity-based probe, fluorescence polarization;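 active means average inhibition over triplicate runs above the hit cutoff set in the earlier primary screen, cut at about 25% in these data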;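 further: 0% = enzyme with DMSO and 100% = wells lacking PAFAH1B3 protein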
# ASAP1 inh confirm: ASAP1 inhibition confirmed; inhibition, % at 16.5 µM; ASAP1-stimulated Arf1 GTPase, GDP fluorescence polarization; actives 37% (n = 620); shares compounds with ASAP1 GAP inh;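 active means mean inhibition over triplicates exceeds the hit threshold derived for the earlier primary screening run, cut at about 25% in these data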
# ARFGAP1 confirm: rat ARFGAP1 inhibition, confirmed; actives 30% (n = 890); inhibition, % at 16.5 µM; shares compounds with ARFGAP1 inhibitor; AID 651608; ARFGAP1-stimulated ARF1 GTP hydrolysis, GDP tracer FP;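 active means average inhibition over triplicates above the hit cutoff set in the earlier primary screen, cut at about 25% in these data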;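 further: 0% = Arfgap1 plus ARF1-GTP with DMSO and 100% = wells lacking Arfgap1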
# Numbers without * were called inactive; nt = no result shown.
SMILES,PAFAH1B3 inh,ARFGAP1 inhibitor,PAFAH1B2 FP inh,ASAP1 GAP inh,pPAFAH inh,PAFAH2 FP inh,PAFAH1B3 conf FP,others
COc1ccc(CNC(=O)COC(=O)C2(C)CC2(Cl)Cl)cc1 (centres undefined),7,-3,-2,5,0,1,nt,
Cc1c(C(=O)O)cccc1-c1ccc(/C=N/n2cnnc2)o1,6,-5,3,12,5,7,nt,
C/C(=N/Nc1ccc(C(=O)O)cc1)c1ccc2c(c1)Nc1ccccc1S2,26*,5,6,20,nt,25,19,
CN(C)c1ccc(NC2=C(Cl)C(=O)c3ccccc3C2=O)cc1,39*,10,24,7,15,15,23,
CCc1ccc(S(=O)(=O)Nc2cc(SCC(=O)O)c(O)c3ccccc23)cc1,28*,14,18,-1,9,22,10,
CCCNS(=O)(=O)c1ccc(N2CCCC2=O)c([N+](=O)[O-])c1,5,-2,3,0,-1,2,nt,
O=C(COC(=O)C12CC3CC(CC(O)(C3)C1)C2)Nc1ccccc1OC(F)F,5,1,8,-7,4,21,nt,
O=C1C=C(Nc2ccccc2)c2ccccc2C1=O,62*,11,9,4,nt,7,30*,
Cn1nc(C(C)(C)C)c(NC(=O)c2ccc(F)cc2)c1C(C)(C)C,31*,10,-2,3,1,-4,7,
C=CCN(C)NC(=S)Nc1ccccc1,42*,0,-2,3,-2,3,14,
COc1cccc(N2CCN(S(=O)(=O)c3ccc4ccccc4c3)CC2)c1,4,7,5,12,nt,3,nt,
CCC(=O)Nc1cc2c(cc1Cl)-c1ccccc1C2,-3,-2,6,1,nt,2,nt,
CCc1nnc(NC(=O)CCN2C(=O)/C(=C/c3cc(OC)c(OC)c(OC)c3)SC2=S)s1,1,-4,-2,-8,-4,-7,nt,
CN(C)C(=O)c1ccc(Cc2cn(C)c3ccccc23)nc1,nt,6,nt,0,nt,nt,nt,
O=C1ON=C(c2ccccc2)/C1=C/c1ccc(O)c(O)c1,29*,-3,8,-1,7,10,47*,
O=C(O)c1cccc(NN=C2c3ccccc3-c3ccccc32)c1,42*,-5,5,1,nt,20,31*,
O=S(=O)(c1ccccc1)c1cc(O)ccc1O,2,-6,1,3,2,3,nt,
COc1ccccc1NS(=O)(=O)c1cccc(C(=O)NCC(c2ccc(F)cc2)N2CCOCC2)c1 (centres undefined),32*,5,2,-2,6,-2,9,
Cc1ccc2c(CN(C)Cc3ccc(Cl)cc3Cl)cc(=O)oc2c1,-4,-7,5,2,5,-6,nt,
CC(=O)N(C1=C(Cl)C(=O)c2ccccc2C1=O)C1CCCCC1,33*,9,4,10,1,5,18,
O=C(Cn1ncc(Cl)c(Cl)c1=O)N1CCc2ccccc21,28*,-5,0,-3,nt,10,22,
CC(C)C1Nc2ccc(C(=O)O)cc2C2C=CCC21 (centres undefined),29*,1,12,-12,23,26,16,
CCOc1cccc(CNn2cnnc2)c1OCc1ccccc1Cl,7,5,3,2,3,3,nt,
CN=c1sc2c(n1C)C(=O)c1ccccc1C2=O,42*,3,13,14,nt,14,29*,
O=C(O)c1cc(NN=C2c3ccccc3-c3ccccc32)ccc1Cl,48*,-13,9,1,5,24,37*,
SMILES,PAFAH1B3 inh,ARFGAP1 inhibitor,PAFAH1B2 FP inh,ASAP1 GAP inh,pPAFAH inh,PAFAH2 FP inh,PAFAH1B3 conf FP,others
Cc1ccc(-c2ccc(CN3C(C(C)C)C(=O)N(Cc4cn(Cc5ccco5)nn4)CCS3(=O)=O)cc2)cc1 (centres undefined),nt,10,nt,-1,nt,nt,nt,
O=C(CCNC(=O)c1ccccc1)OCC(=O)c1ccccc1,4,-3,7,-4,0,33*,nt,PAFAH2 confirm=5
COc1cc(Cl)c(C)cc1NC(=O)CSCC#N,3,-1,1,-9,-7,-3,nt,
O=C(N/N=C/c1ccccc1O)NC12CC3CC(CC(C3)C1)C2,26*,5,6,-3,5,5,21,
CCN1C(=O)N(C)C(N(O)C(=O)NC)C1(C)C (centres undefined),7,26*,3,-7,-1,56*,nt,PAFAH2 confirm=-5;ARFGAP1 confirm=-6
CCOc1ccc(S(=O)(=O)Nc2cccc(C(=O)N(C)CC(=O)Nc3ccc(OC)cc3)c2)cc1,3,-7,-1,15,nt,-3,nt,
COc1ccc(-c2[nH]ncc2CN2CCCC(C(=O)c3ccc(OC)cc3OC)C2)cc1 (centres undefined),2,0,3,12,5,-1,nt,
Cc1[nH]c2ccccc2c1CC(=O)Nc1ccc(Nc2cccnc2)c(-c2cc(C(F)(F)F)cc(C(F)(F)F)c2)c1,nt,11,nt,8,nt,nt,nt,
C[C@H](CO)N1C[C@H](C)[C@H](CN(C)S(=O)(=O)c2cccs2)Oc2ccc(NC(=O)Nc3ccc4c(c3)OCO4)cc2CC1=O,28*,17,18,10,11,17,12,
Cc1c(N=C2C=CC(=O)c3ccccc32)c(=O)n(-c2ccccc2)n1C,47*,5,21,7,nt,19,37*,
COc1ccc(N2CCN(C(=O)C(=O)c3ccc(F)cc3)CC2)cc1,nt,-4,nt,15,nt,nt,nt,
COc1ccc(Cc2nc3ccc(C(=O)NCc4cccc(C)n4)cc3o2)cc1OC,nt,-2,nt,-3,nt,nt,nt,
Brc1ccc(-c2csc(Nc3nc(-c4ccc(Br)cc4)cs3)n2)cc1,34*,17,17,16,2,16,22,
COc1ccc(CNC(=O)C2CCN(S(=O)(=O)c3ccc(N4CCCC4=O)cc3)CC2)cc1,nt,7,nt,-1,nt,nt,nt,
NC(=S)NN=C1c2ccccc2-c2c(F)c(F)c(F)c(F)c21,51*,3,-3,-2,nt,6,46*,
O=C(N/N=C1\C/C(=N\NC(=O)c2ccncc2)c2ccccc21)c1ccncc1,28*,4,14,10,22,22,12,
Cc1ccc(S(=O)(=O)N(C)CC(=O)O/N=C(\N)c2cccc([N+](=O)[O-])c2)cc1,4,0,4,-4,6,-7,nt,
